Screens (PubChem)
A selection: hits, their analogues and other compounds. The true share with any hit is near 4.6%.
ALR inh = blocks human ALR sulfhydryl oxidase activity; inhibition, % (test concentration not listed); P55789; purified ALR, DTT oxidation, H2O2 HRP-luminol luminescence; AID 485317; hit rate 3.8% among 290,000;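 active = mean replicate inhibition above about 79%, with every replicate also reaching it, limit read from the data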
NALP1 yeast inh = blocks the NALP1 inflammasome reconstituted in yeast. S. cerevisiae NALP1/ASC/caspase-1 growth, X-gal OD620, 72 h. hit rate 0.61% among 280,000. AID 2071. inhibition, % at 10 µM; in the data active = inhibition mostly above about 24%, no sharp cut-off; inactive = mostly below about 32%
PolyA inhibitor = blocks polyadenylation in yeast reporter cells; activity score, % at 12 µM; S. cerevisiae SKY197-pL101 polyadenylation reporter, beta-gal luminescence; efflux-impaired pdr1/pdr3 knockout yeast; score 100 = 6 SD above DMSO; hit rate 0.02% among 300,000; AID 1875;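 active = lowest replicate activity score at least 50, where 100 means six control SD above control mean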;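 note: yeast exposed to compound for 9 h at 30 °C; higher score means more reporter readthrough which indicates perturbed polyadenylation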
Arr AP2 block = blocks beta-arrestin peptide binding to AP2 adaptin; AID 504490; hit rate 0.31% among 340,000; inhibition, % at 10 µM; FITC-arrestin peptide / GST-AP2 beads, flow cytometry; AP2 beta2 appendage carries R879A mutation;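 active = inhibition above a set limit, near 3 SD of compounds lacking own fluorescence, cut at about 54% in these data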;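 note: plate controls were DMSO wells for no effect and 5 µM unlabelled arrestin peptide for full effect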
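System: GST-AP2 R879A glutathione beads. Medium: PBS with 0.05% Tween 20 and 0.1% BSA. Also added: FITC-arrestin peptide, 50 nM. Incubation: 12 min plus 1 h, RT. Measured by: high-throughput flow cytometry of beads, ex 488, em 535 nm. Evaluation: percent drop in bead-associated FITC signal.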
DSG3 Ab inh = human desmoglein-3 autoantibody binding inhibition. P32926. DSG3-coupled beads, scFv-anti-DSG3-GFP binding, flow cytometry; stronger effect = lower value. binding (percent of control), % at 10 µM. hit rate 0.48% among 310,000;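 active = binding more than 3 SD below its plate's average and above zero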;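 note: hits lower antibody fragment binding to DSG3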
Target sequence (P32926 whole entry, looked up, the tested form may be a part): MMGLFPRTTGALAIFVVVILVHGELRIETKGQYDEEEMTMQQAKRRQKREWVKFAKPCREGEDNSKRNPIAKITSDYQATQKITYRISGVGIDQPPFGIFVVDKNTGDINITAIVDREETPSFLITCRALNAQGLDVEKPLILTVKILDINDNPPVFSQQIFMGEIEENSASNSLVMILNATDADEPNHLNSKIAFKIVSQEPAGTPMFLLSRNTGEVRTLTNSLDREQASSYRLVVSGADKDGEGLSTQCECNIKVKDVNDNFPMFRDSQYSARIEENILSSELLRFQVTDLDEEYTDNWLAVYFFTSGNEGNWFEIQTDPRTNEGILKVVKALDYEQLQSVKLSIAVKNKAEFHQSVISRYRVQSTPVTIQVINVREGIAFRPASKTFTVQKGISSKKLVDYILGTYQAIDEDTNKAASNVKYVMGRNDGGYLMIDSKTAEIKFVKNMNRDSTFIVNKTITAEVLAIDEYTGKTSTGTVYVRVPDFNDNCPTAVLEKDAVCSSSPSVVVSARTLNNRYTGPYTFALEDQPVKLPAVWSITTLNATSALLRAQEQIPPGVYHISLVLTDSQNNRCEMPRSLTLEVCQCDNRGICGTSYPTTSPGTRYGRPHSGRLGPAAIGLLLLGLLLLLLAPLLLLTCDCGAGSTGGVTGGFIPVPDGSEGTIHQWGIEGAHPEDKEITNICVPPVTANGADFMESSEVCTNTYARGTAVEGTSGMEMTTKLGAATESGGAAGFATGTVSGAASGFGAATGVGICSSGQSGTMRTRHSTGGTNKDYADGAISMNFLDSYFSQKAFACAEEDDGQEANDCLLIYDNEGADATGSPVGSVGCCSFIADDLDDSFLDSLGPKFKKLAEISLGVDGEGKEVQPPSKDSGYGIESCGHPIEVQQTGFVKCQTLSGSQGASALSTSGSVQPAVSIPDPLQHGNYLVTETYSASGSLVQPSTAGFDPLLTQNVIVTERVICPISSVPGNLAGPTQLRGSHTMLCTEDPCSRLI
NALP3 yeast inh = NALP3 inhibition in yeast | Yeast reconstituted NLRP3/ASC/caspase-1, beta-gal luminescence, 24 h | hit rate 0.39% among 330,000 | inhibition, % at 10 µM | AID 2825;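 active = inhibition of 50% or more; inactive = inhibition below 50%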;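 note: plate controls were induced DMSO wells for no effect and uninduced yeast grown without galactose for full effect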
* hit, by the source's call.

Nc1sccc1C(=O)c1ccccc1 was read as ALR inh 97.5*, NALP1 yeast inh 32.0, PolyA inhibitor 7.4 and NALP3 yeast inh -10.5.
Screening O=C(N/N=C(/CC(=O)c1cccs1)C(F)(F)F)c1ccc(O)cc1 returned ALR inh 80.3*, NALP1 yeast inh 9.9, PolyA inhibitor 6.5, Arr AP2 block -2.9, DSG3 Ab inh 114.9 and NALP3 yeast inh 4.6.
Screening CC(C)CN1C(=O)/C(=C/c2cccs2)NC1=S returned ALR inh 99.2*, NALP1 yeast inh -34.2, PolyA inhibitor -1.0, Arr AP2 block -26.9, DSG3 Ab inh 99.0 and NALP3 yeast inh -31.5.
`Cc1ccc(S(=O)(=O)NCC2CCC(C(=O)N3CCN(C)CC3)CC2)cc1` (stereo unspecified) gave ALR inh -1.9, NALP1 yeast inh 13.1, PolyA inhibitor 2.2, Arr AP2 block -11.5, DSG3 Ab inh 102.4 and NALP3 yeast inh 12.7.
For Cc1cnn(CCC(=O)NNC(=S)Nc2ccc(F)cc2)c1 the results were ALR inh 81.6*, NALP1 yeast inh -13.5, PolyA inhibitor 4.5, Arr AP2 block -4.8, DSG3 Ab inh 102.9 and NALP3 yeast inh 13.1.
For CCOC(=O)c1c(NC(=O)COC(=O)CCNS(=O)(=O)c2ccccc2)sc(C(=O)NC)c1C the results were Arr AP2 block -12.4 and DSG3 Ab inh 106.0.
`COc1ccccc1CNC(=O)c1cc2ccccc2oc1=O` gave ALR inh -2.7, NALP1 yeast inh 28.0*, PolyA inhibitor 11.7, Arr AP2 block -3.5, DSG3 Ab inh 108.8 and NALP3 yeast inh 6.7.
Screening COc1ccccc1NC(=O)Cn1nnc(-c2ccccc2NC(=O)c2cc3ccccc3oc2=O)n1 returned ALR inh 0.2, NALP1 yeast inh 20.7, PolyA inhibitor 7.4, Arr AP2 block 3.8, DSG3 Ab inh 9.0* and NALP3 yeast inh 5.5.
For Cc1c(C=O)c2ccccn2c1C(=O)c1ccc(Cl)c([N+](=O)[O-])c1 the results were ALR inh -9.5, NALP1 yeast inh -8.8, PolyA inhibitor -11.5, Arr AP2 block -10.6, DSG3 Ab inh 99.0 and NALP3 yeast inh 18.8.
`CCn1nc([N+](=O)[O-])c(C(C#N)c2nc3ccccc3n2C)c(Cl)c1=O` (stereo unspecified) gave NALP1 yeast inh 41.5, PolyA inhibitor -18.1, Arr AP2 block 6.8, DSG3 Ab inh 100.3 and NALP3 yeast inh 12.2.
For COc1cc(=O)[nH]c(SC(C)C(=O)Nc2ccc3ccccc3c2)n1 (stereo unspecified) the results were ALR inh -8.9, NALP1 yeast inh 27.6, PolyA inhibitor -10.4, Arr AP2 block -10.1, DSG3 Ab inh 96.5 and NALP3 yeast inh 13.1.
`CCn1c(NC(=O)c2ccc(C)cc2)c2ccccc2nc1=O` gave ALR inh 95.4*, NALP1 yeast inh 39.4, PolyA inhibitor -6.9, Arr AP2 block 4.8, DSG3 Ab inh 101.1 and NALP3 yeast inh 17.2.
Screening CN1C(=O)NC(c2ccc(O)cc2)C2=C1CN(c1ccc(O)cc1)C2=O (stereo unspecified) returned ALR inh 98.7*, NALP1 yeast inh -1.9, PolyA inhibitor 13.5, Arr AP2 block 6.3, DSG3 Ab inh 100.1 and NALP3 yeast inh 19.1.
Screening CN(C(=O)OC(C)(C)C)c1ccc(-c2nc3ccccc3s2)cc1 returned ALR inh -11.1, PolyA inhibitor 4.8, Arr AP2 block 30.1, DSG3 Ab inh 97.5 and NALP3 yeast inh 17.8.
Cc1cnc(C(=O)N2CCN(S(=O)(=O)c3cc(C(F)(F)F)cc(C(F)(F)F)c3)CC2)cn1 was read as Arr AP2 block 0.1 and DSG3 Ab inh -16.9*.
COc1ccccc1N1CCN(S(=O)(=O)c2ccc(F)cc2)CC1 was read as ALR inh 38.8, NALP1 yeast inh -13.7, PolyA inhibitor 10.9, Arr AP2 block 3.9, DSG3 Ab inh 92.8 and NALP3 yeast inh -8.8.
CCOc1ccc(N(CC(=O)NC2CCCCC2)C(=O)CCCC(=O)Nc2ccccn2)cc1 was read as NALP1 yeast inh 15.2, PolyA inhibitor 8.7, Arr AP2 block 15.4 and NALP3 yeast inh 6.6.
